Our source for the cytotoxicity values is ChEMBL document CHEMBL4513216, “Probing the Open Global Health Chemical Diversity Library for Multistage-Active Starting Points for Next-Generation Antimalarials” (ACS Infect Dis, 2020).

The nature of this data set: Toxicity liver stage against HepG2, at 10uM. It counts as cell-based. On the set-up: test concentration 10 uM, cell line HepG2-A16-CD81EGFP. As to conditions: human, HepG2-A16-CD81EGFP cells; read-out: INHIBITION
In outline: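 Uninfected HepG2-A16-CD81EGFP cells, 3 × 10^3 per well, 1536-well, plated on prespotted compound at 10 μM final, parasite-free screening media added to match infected plates; puromycin 10 μM positive, DMSO 0.5% negative; run in parallel with 48 h PbLuc assay at 37 °C, 5% CO2; viability by CellTiter-Glo luminescence, normalized to controls.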
Consider `CC(C)c1nnc(NC(=O)C2CSCN2C(=O)C2CCC2)s1` (centres undefined), for which the cytotoxicity at 10 µM was 5.04%.

Take `CCCN1CCCN(C(=O)c2ccc(Oc3cccnc3)cc2)CC1`: the cytotoxicity at 10 µM was -46.9%.

Turning to `COCCCc1nc(-c2ccc(S(=O)(=O)N3CCCC3)cc2)cs1`, the cytotoxicity at 10 µM is -46.3%.

`CC1CN(C)CCN1C(=O)COc1cccc(Oc2ccccn2)c1` (centres undefined): the cytotoxicity at 10 µM was found to be 10.7%.

For the compound `Cc1ncc(S(=O)(=O)N(CC(C)C)c2cccc(O)c2)s1`, the cytotoxicity at 10 µM is -41.2%.

For `Cc1cc(C(=O)N2CCCC2CN2CCCC2)no1` (centres undefined), the cytotoxicity at 10 µM worked out at 10%.

Regarding `CC(=O)N1CCC(NC(=O)c2cc(Cl)ccc2O)CC1`, the cytotoxicity at 10 µM was determined as 0.0966%.

Consider `Cc1nc(C(=O)NS(=O)(=O)c2cccc(C#N)c2)cs1`, for which the cytotoxicity at 10 µM was -1.95%.

`COCCN1CCC(NC(=O)C/C=C/c2ccc(C(C)C)cc2)CC1`: the cytotoxicity at 10 µM was -0.616%.

With `CC(C)(C)n1ncc2c1CCCC2NCc1ccc2c(c1)CCO2` (centres undefined), the cytotoxicity at 10 µM was 2.55%.

Turning to `Cc1nnc(C(C)N2CCc3[nH]c4ccc(Cl)cc4c3C2)o1` (centres undefined), the cytotoxicity at 10 µM is -9.77%.

Take `Cc1cc(NC(N)=O)ccc1C(=O)N(C)C`: the cytotoxicity at 10 µM was determined as 12.2%.

For the compound `Cc1nnc([C@@]23CCO[C@@H]2CCN(S(=O)(=O)c2ccccc2)C3)o1`, the cytotoxicity at 10 µM is -99.4%.

With `CC(C)Nc1ncnc2c1CCN(C(=O)CCc1ccccc1)CC2`, the cytotoxicity at 10 µM is -72%.

As for `CC(C)n1ccnc1C1CCCN(c2nc3ccccc3s2)C1` (centres undefined), the cytotoxicity at 10 µM was 5.07%.

In the case of `CC(C)C[C@H](Nc1nc(C2CCCC2)nc2c1cnn2C)C(N)=O`, the cytotoxicity at 10 µM is -42.3%.

For `C[C@@H]1CN(Cc2cc(C3CCCCC3)no2)CC[C@]1(C)O`, the cytotoxicity at 10 µM was -13.2%.

As to `CCN1CCN(c2ncnc3c2CCN(C(=O)C2CC2)C3)CC1`, the cytotoxicity at 10 µM was -3.2%.

For `COc1ccc2c(c1)OCC(Cc1cncc(N)c1)C2` (centres undefined), the cytotoxicity at 10 µM is -0.918%.

As for `Cc1sc2ncnc(N3CCC(N(C)Cc4cnn(C)c4)CC3)c2c1C`, the cytotoxicity at 10 µM is -2.98%.

`CCc1n[nH]c(C(=O)N2CCN(c3ccc4ccccc4c3)CC2)c1C`: the cytotoxicity at 10 µM was -3.03%.

As for `CNc1nc(C)c(C(=O)N2CCC(C(O)Cc3ccccc3)CC2)s1` (centres undefined), the cytotoxicity at 10 µM came out at 3.11%.

As to `NC(=O)CCn1cc(CNCc2csc(N)n2)c2ccccc21`, the cytotoxicity at 10 µM was found to be 6.7%.

With `CCc1cnc(NCCS(=O)(=O)N(C)C)nc1`, the cytotoxicity at 10 µM was -10.2%.

As for `CC(=O)N[C@@H]1CN(C(=O)c2cc3ccccc3[nH]2)C[C@H]1c1ccc(C)o1`, the cytotoxicity at 10 µM is -10.2%.

In the case of `COc1ccc(C)cc1NC(=O)c1coc(C)n1`, the cytotoxicity at 10 µM is -7.66%.

Consider `CC(=O)Nc1ccc(Cl)c(C(=O)N(C)C(C)c2nccs2)c1` (centres undefined), for which the cytotoxicity at 10 µM is -42.8%.

With `CCn1ccc2ccc(CN3CCCC3c3nc(C(C)C)no3)cc21` (centres undefined), the cytotoxicity at 10 µM was 5.15%.

Regarding `CC(C)SCC(=O)N1CCc2c(nc(N(C)C)nc2N(C)C)C1`, the cytotoxicity at 10 µM was 21.1%.

For `NC(=O)C1CCCN(Cc2c(-c3ccco3)[nH]c3ncccc23)C1` (centres undefined), the cytotoxicity at 10 µM was determined as 3.91%.

Consider `c1ccc(CCN2CCN(c3ccc4nncn4n3)CC2)cc1`, for which the cytotoxicity at 10 µM was -11.7%.

For the compound `O=C1CN(C(=O)c2cccc(OCc3cscn3)c2)CCN1`, the cytotoxicity at 10 µM came out at 1.9%.

As for `O=C(CCc1ccc(Cl)s1)N1CCC(N2CCNC2=O)CC1`, the cytotoxicity at 10 µM came to 2.6%.

Take `Fc1ccc(N2CCOC3(COCCN(c4ncccn4)C3)C2)cc1` (centres undefined): the cytotoxicity at 10 µM is -95.4%.

Regarding `O=C(NC1CC1)[C@@H]1CCO[C@@H]2CCN(CC3CCC3)C[C@H]21`, the cytotoxicity at 10 µM is -111%.

Take `O=C(c1ccccc1)N1CCCC2(CCN2Cc2cccc(F)c2)C1` (centres undefined): the cytotoxicity at 10 µM is -121%.

Turning to `O=C(c1cccnc1)N1CCC2(CCN(C(=O)N3CCCC3)CC2)C1`, the cytotoxicity at 10 µM is -103%.

Consider `Cc1ccc(CN2CC[C@@H]3[C@@H](CO[C@H]3CN(C)C)C2)o1`, for which the cytotoxicity at 10 µM was -130%.

As to `c1cnc(N2CCC3(CCN(Cc4cccnc4)CC3)CC2)nc1`, the cytotoxicity at 10 µM was -88.4%.
